A short description of data set [1]: Volume of distribution at steady state in rat at 0.5 mg/kg by cassette dosing method. The class given is ADME, organism-based. The arrangement: dose 0.5 mg/kg. Conditions: in vivo, read-out: Vdss.
The nature of data set [2]: Metabolic stability in mouse liver microsomes assessed as compound remaining at 0.5 uM after 10 mins. The class given is ADME. The following applies: read-out: Stability. Summed up: (§1)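 Compound at 0.5 μM incubated 10 min with 1 mg/mL human, rat or mouse liver microsomes; percentage of parent remaining reported.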
The nature of data set [3]: Aqueous solubility of the compound at pH 3 using compound in amorphous solid form. The class given is physicochemical. Conditions: buffer.
Data set [4] can be described thus: Metabolic stability in human liver microsomes assessed as compound remaining at 0.5 uM after 10 mins. The data set is classed as ADME. The following applies: read-out: Stability. Summed up:
as §1

The target of a further data set is P2Y purinoceptor 1 (Homo sapiens, UniProt P47900). Put plainly: Antagonist activity at P2Y1 receptor in washed human platelets assessed as 1 uM 2-methylthio-ADP-induced calcium flux by FLIPR assay. The data set is classed as functional.
Data set [5] can be described thus: Metabolic stability in rat liver microsomes assessed as compound remaining at 0.5 uM after 10 mins. The data set is classed as ADME. The following applies: read-out: Stability. Summed up:
as §1

Data set [6] concerns Oryctolagus cuniculus. Put plainly: Antithrombotic activity in rabbit model of electrically-induced carotid artery thrombosis assessed as reduction in thrombus formation dosed 30 mins before electrical stimulation. The data set is classed as functional, organism-based.
Data set [7] has as its system Oryctolagus cuniculus. Put plainly: Induction of bleeding time in rabbit model of electrically-induced carotid artery thrombosis administered 30 mins before electrical stimulation. The data set is classed as organism-based. Conditions: in vivo, 0.5 h. An outline of the steps: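 Rabbits received an iv bolus plus continuous infusion (0.003 + 0.01 up to 0.3 + 1 mg/kg + mg·kg−1·h−1), started 30 min before carotid electrical stimulation and maintained throughout. Vehicle was 10% DMAc/2.5% PVP-K12/1% Pluronic F-108/D5W. Bleeding time was recorded up to 20 min after cuticle incision and expressed as fold of vehicle; mean ± SEM, n = 5–8 per group.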

The target in the next data set is P2Y purinoceptor 2 (Homo sapiens, UniProt P41231). The experiment in a line: Antagonist activity at P2Y2 receptor (unknown origin).
The nature of data set [8]: Oral bioavailability in rat at 0.5 mg/kg by cassette dosing method. The data set is classed as ADME, organism-based. The following applies: in vivo.
In a further data set the target is hERG (KCNH2) (Homo sapiens, UniProt Q12809). The experiment in a line: Inhibition of human ERG at 1 uM by patch clamp assay.
Data set [9] can be described thus: Antagonist activity at P2Y1 receptor in platelet-enriched rabbit plasma assessed as 10 uM ADP-induced platelet aggregation preincubated for 1 min followed by ADP induction measured at 5 mins by aggregometric analysis. The data set is classed as cell-free. Conditions: Oryctolagus cuniculus.
For another data set, the target named is P2Y purinoceptor 12 (Homo sapiens, UniProt Q9H244). Put plainly: Antagonist activity at P2Y12 receptor (unknown origin).
Data set [10] is described as follows: Clearance in rat at 0.5 mg/kg by cassette dosing method. The data set is classed as ADME, organism-based. On the set-up: dose 0.5 mg/kg. Conditions: in vivo.
The test system of data set [11] is Oryctolagus cuniculus. Put plainly: Induction of bleeding time in rabbit model of electrically-induced carotid artery thrombosis at 80% antithrombotic dose administered 30 mins before electrical stimulation (reference value: 1 +/- 0.05). The class given is organism-based. Conditions: in vivo, 0.5 h.
In data set [12] the test system is Oryctolagus cuniculus. The experiment in a line: Induction of bleeding time in rabbit model of electrically-induced carotid artery thrombosis at 0.1 mg/kg, iv + 0.033 mg/kg/hr, iv dosed 30 mins before electrical stimulation (reference value: 1 +/- 0.05). The class given is organism-based. The following applies: in vivo, 0.5 h.
Data set [13] deals with Oryctolagus cuniculus. Put plainly: Antithrombotic activity in rabbit model of electrically-induced carotid artery thrombosis assessed as reduction in thrombus formation at 0.01 mg/kg, iv + 0.033 mg/kg/hr, iv dosed 30 mins before electrical stimulation (reference value: 3 +/- 2%). The data set is classed as functional.
The subject of data set [14] is Oryctolagus cuniculus. Put plainly: Induction of bleeding time in rabbit model of electrically-induced carotid artery thrombosis at 0.003 mg/kg, iv + 0.01 mg/kg/hr, iv dosed 30 mins before electrical stimulation (reference value: 1 +/- 0.05). The data set is classed as organism-based. The following applies: in vivo, 0.5 h.
A short description of data set [15]: Half life in rat at 0.5 mg/kg, iv by discrete dosing method. The arrangement: dose 0.5 mg/kg, route intravenous. Conditions: in vivo. The data set is classed as ADME, organism-based. An outline of the steps:
(§2)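 Discrete rat PK; 0.5 mg/kg iv given in solution in DMAc/cremophor/EtOH/water (10/10/10/70).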

Data set [16] concerns Oryctolagus cuniculus. Put plainly: Induction of bleeding time in rabbit model of electrically-induced carotid artery thrombosis at 0.3 mg/kg, iv + 1 mg/kg/hr, iv dosed 30 mins before electrical stimulation (reference value: 1 +/- 0.05). The data set is classed as organism-based. Conditions: in vivo, 0.5 h.
The nature of data set [17]: Clearance in rat at 0.5 mg/kg, iv by discrete dosing method. The arrangement: dose 0.5 mg/kg, route intravenous. The class given is ADME, organism-based. The following applies: in vivo. An outline of the steps:
as §2

The subject of data set [18] is Oryctolagus cuniculus. The experiment in a line: Antithrombotic activity in rabbit model of electrically-induced carotid artery thrombosis assessed as reduction in thrombus formation at 0.3 mg/kg, iv + 1 mg/kg/hr, iv dosed 30 mins before electrical stimulation (reference value: 3 +/- 2%). The data set is classed as functional.
Data set [19] in a line: Volume of distribution in rat at 0.5 mg/kg, iv by discrete dosing method. The class given is ADME, organism-based. The arrangement: dose 0.5 mg/kg, route intravenous. The following applies: in vivo. An outline of the steps:
as §2

Data set [20] deals with Oryctolagus cuniculus. Put plainly: Antithrombotic activity in rabbit model of electrically-induced carotid artery thrombosis assessed as reduction in thrombus formation at 0.003 mg/kg, iv + 0.01 mg/kg/hr, iv dosed 30 mins before electrical stimulation (reference value: 3 +/- 2%). The class given is functional.
Data set [21] relates to Oryctolagus cuniculus. Put plainly: Antithrombotic activity in rabbit model of electrically-induced carotid artery thrombosis assessed as reduction in thrombus formation at 0.03 mg/kg, iv + 0.1 mg/kg/hr, iv dosed 30 mins before electrical stimulation (reference value: 3 +/- 2%). The data set is classed as functional.
Data set [22] has as its system Oryctolagus cuniculus. The experiment in a line: Induction of bleeding time in rabbit model of electrically-induced carotid artery thrombosis at 0.03 mg/kg, iv + 0.1 mg/kg/hr, iv dosed 30 mins before electrical stimulation (reference value: 1 +/- 0.05). The following applies: in vivo, 0.5 h. The data set is classed as organism-based.
Data set [23] is described as follows: Oral bioavailability in rat at 15 mg/kg by discrete dosing method. The following applies: in vivo. The data set is classed as ADME, organism-based. An outline of the steps:
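Discrete rat PK; 15 mg/kg oral and 0.5 mg/kg iv, both in solution in DMAc/cremophor/EtOH/water (10/10/10/70).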

Data set [24] is described as follows: Aqueous solubility of the compound. The class given is physicochemical. The following applies: buffer. Summed up: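 Amorphous solid; solubility measured at pH 3.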
Data set [25] relates to Oryctolagus cuniculus. Put plainly: Antithrombotic activity in rabbit model of electrically-induced carotid artery thrombosis assessed as reduction in thrombus formation at 0.1 mg/kg, iv + 0.033 mg/kg/hr, iv dosed 30 mins before electrical stimulation (reference value: 3 +/- 2%). The data set is classed as functional.
Data set [26] has as its system Oryctolagus cuniculus. The experiment in a line: Induction of bleeding time in rabbit model of electrically-induced carotid artery thrombosis at 0.01 mg/kg, iv + 0.033 mg/kg/hr, iv dosed 30 mins before electrical stimulation (reference value: 1 +/- 0.05). The following applies: in vivo, 0.5 h. The class given is organism-based.
The test system of data set [27] is Oryctolagus cuniculus. Put plainly: Induction of bleeding time in rabbit model of electrically-induced carotid artery thrombosis at 90% antithrombotic dose administered 30 mins before electrical stimulation (reference value: 1 +/- 0.05). The class given is organism-based. The following applies: in vivo, 0.5 h.

Structures are written as SMILES. In brackets after ≈: the same amount, converted by molar mass. Activity calls are given as the source filed them. No cut-off for these calls is given here.

hERG (KCNH2), sequence (Q12809 whole entry): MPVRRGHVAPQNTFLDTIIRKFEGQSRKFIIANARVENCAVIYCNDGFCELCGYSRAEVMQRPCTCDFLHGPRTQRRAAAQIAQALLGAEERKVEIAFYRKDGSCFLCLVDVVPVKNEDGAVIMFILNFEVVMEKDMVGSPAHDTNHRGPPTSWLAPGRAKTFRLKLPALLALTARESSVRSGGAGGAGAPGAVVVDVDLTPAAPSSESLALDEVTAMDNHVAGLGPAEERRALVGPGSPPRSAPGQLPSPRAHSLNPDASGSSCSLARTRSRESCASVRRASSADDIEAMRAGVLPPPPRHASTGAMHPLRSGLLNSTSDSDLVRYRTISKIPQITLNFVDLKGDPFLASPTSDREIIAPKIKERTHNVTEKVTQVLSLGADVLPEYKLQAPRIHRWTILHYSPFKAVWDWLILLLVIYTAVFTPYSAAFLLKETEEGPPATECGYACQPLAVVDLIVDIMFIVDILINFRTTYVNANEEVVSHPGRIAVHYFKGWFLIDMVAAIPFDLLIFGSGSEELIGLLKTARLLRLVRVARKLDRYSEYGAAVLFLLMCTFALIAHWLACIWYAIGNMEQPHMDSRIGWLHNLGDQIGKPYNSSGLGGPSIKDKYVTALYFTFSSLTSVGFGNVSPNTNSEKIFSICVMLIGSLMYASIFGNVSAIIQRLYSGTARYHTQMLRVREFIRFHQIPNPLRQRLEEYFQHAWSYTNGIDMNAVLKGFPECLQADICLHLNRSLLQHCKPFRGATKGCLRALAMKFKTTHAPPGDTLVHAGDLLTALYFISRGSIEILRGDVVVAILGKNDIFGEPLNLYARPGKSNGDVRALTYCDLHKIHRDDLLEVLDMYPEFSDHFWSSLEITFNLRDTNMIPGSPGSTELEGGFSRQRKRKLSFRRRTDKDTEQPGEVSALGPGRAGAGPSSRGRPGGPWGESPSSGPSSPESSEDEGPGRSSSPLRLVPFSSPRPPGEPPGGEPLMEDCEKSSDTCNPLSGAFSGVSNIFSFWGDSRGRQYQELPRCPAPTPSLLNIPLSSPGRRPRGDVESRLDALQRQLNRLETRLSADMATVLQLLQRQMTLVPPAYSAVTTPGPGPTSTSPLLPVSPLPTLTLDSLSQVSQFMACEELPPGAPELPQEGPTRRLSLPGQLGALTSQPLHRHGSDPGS
P2Y purinoceptor 1, sequence (P47900 whole entry): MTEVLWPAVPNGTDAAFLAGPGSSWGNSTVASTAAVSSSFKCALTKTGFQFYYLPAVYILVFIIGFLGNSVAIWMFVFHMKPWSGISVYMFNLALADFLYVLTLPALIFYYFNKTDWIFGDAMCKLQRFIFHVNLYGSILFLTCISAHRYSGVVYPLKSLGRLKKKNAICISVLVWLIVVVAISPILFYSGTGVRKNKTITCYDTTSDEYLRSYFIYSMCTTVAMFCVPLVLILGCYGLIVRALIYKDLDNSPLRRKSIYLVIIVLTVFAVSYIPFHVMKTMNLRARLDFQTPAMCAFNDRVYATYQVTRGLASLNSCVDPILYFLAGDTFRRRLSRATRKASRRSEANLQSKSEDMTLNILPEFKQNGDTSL
P2Y purinoceptor 2, sequence (P41231 whole entry): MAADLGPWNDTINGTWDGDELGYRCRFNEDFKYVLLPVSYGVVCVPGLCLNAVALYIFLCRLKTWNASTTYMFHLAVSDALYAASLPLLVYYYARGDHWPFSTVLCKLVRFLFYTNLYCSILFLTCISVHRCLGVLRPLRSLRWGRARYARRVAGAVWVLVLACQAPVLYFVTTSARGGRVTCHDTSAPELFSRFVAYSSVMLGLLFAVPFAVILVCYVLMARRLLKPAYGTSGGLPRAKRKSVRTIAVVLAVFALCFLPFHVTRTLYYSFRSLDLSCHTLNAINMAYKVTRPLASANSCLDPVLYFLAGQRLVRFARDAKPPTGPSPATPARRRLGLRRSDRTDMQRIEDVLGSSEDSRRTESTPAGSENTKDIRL
P2Y purinoceptor 12, sequence (Q9H244 whole entry): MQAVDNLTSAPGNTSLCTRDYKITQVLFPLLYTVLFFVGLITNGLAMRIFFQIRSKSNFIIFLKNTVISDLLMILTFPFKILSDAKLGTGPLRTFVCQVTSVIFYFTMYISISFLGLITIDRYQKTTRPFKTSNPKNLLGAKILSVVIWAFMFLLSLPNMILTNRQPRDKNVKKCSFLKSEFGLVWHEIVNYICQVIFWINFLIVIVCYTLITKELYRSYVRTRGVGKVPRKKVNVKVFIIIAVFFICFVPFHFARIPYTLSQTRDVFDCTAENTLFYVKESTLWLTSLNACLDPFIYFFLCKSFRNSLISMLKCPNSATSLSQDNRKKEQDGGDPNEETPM

`CC(C)(C)CN1CCC2(CC1)CN(c1ccccc1NC(=O)Nc1nc3ccc(Cl)nc3s1)c1c(O)cc(F)c(-c3ccc(F)cc3)c12`: in [1], the Vd was found to be 2.1 L/kg. Moreover, the remaining at 10 min, 0.5 µM in data set [2] stood at 100%; in [4] it was 100%; in [5], 93%. In addition, the concentration in solution in data set [3] (solubility) was 3 µg/mL (≈ 4.35 µM). Moreover, the IC50 on P2Y purinoceptor 1 was 0.12 nM; against P2Y purinoceptor 2, more than 10000 nM; in data set [9], 590 nM; against P2Y purinoceptor 12 it was more than 10000 nM. Besides, in the data set on Oryctolagus cuniculus [6], the inhibition entry is “Active”. The Activity entry in the data set on Oryctolagus cuniculus [7] is on record as “Non-toxic”. Moreover, the bioavailability in data set [8] stood at 30%. This compound registered an inhibition at 1 µM at hERG (KCNH2) of 96%. Also, the clearance in data set [10] amounted to 4 mL/min/kg.

Take `CC(C)(C)CN1CCC2(CC1)CN(c1ccccc1NC(=O)Nc1nc3ccc(Cl)nc3s1)c1c(O)ccc(Cl)c12`: in [1], the Vd is 5.4 L/kg. Also, the remaining at 10 min, 0.5 µM in data set [2] came to 84%. The compound further returned an inhibition at 1 µM against hERG (KCNH2) of 57%. Further, the clearance in data set [10] worked out at 10.4 mL/min/kg.

In the case of `CC(=O)Oc1cc2c(s1)CCN(C(C(=O)C1CC1)c1ccccc1F)C2` (stereo unspecified), the inhibition result in the data set on Oryctolagus cuniculus [6] is “Active”. Besides, the “fold change (FC)” value in the data set on Oryctolagus cuniculus [11] is reported as 6.

`CC1(C)CN(c2ccccc2NC(=O)Nc2ccc(OC(F)(F)F)cc2)c2c(O)cc(F)c(-c3ccc(Cl)cc3)c21`: the “fold change (FC)” value in the data set on Oryctolagus cuniculus [12] is listed as 3.7; in the data set on Oryctolagus cuniculus [14], 1.1; with Oryctolagus cuniculus [16], 4.7; with Oryctolagus cuniculus [22] it was 2.7; in the data set on Oryctolagus cuniculus [26], 1.4; in the data set with Oryctolagus cuniculus [27], 4.7. Moreover, the figures for the remaining at 10 min, 0.5 µM in [2], in data set [4] and in data set [5] were 79%, 83% and 90%, respectively. Besides, the “inhibition (INH)” value amounted to 46% in the data set with Oryctolagus cuniculus [13]; 95% in the data set on Oryctolagus cuniculus [18]; 22% in the data set on Oryctolagus cuniculus [20]; 50% in the data set with Oryctolagus cuniculus [21]; 72% in the data set with Oryctolagus cuniculus [25]. This compound gave a half-life in data set [15] of 12 h. For the same compound, the IC50 turned out to be 1.06 nM at P2Y purinoceptor 1 and 87 nM in data set [9]. Moreover, in data set [17], the clearance amounted to 1.3 mL/min/kg. This compound also registered a Vd in [19] of 0.4 L/kg. In addition, the bioavailability in data set [23] is 10%. The solubility in [24] was less than 1 µg/mL.

Values taken from ChEMBL document CHEMBL3352472, “Discovery of 4-aryl-7-hydroxyindoline-based P2Y1 antagonists as novel antiplatelet agents” (J Med Chem, 2014).
